DAGLB inh – blocks human DAGLB lipase activity; HEK293T DAGLB membrane lysate, EnzChek fluorogenic substrate; Q8NCG7; 0.059% of 340,000 active; AID 504411; inhibition, % at 5.17 µM; in the data active = inhibition above about 34%;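 note: 0% = enzyme with vehicle and 100% = wells lacking enzyme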
Granule exo inh – blocks lytic granule exocytosis; TALL-104 LAMP-1 surface exposure, flow cytometry; cells stimulated with thapsigargin and PMA; inhibition, % at 10 µM; 0.66% of 360,000 active; AID 651702;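 active = inhibition above about 55%, limit read from the data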
MT1-MMP act inh – inhibitors of human MT1-MMP activation. P50281. 0.061% of 360,000 active. HT1080 RFP-PRO-GFP cells, GFP/RFP ratio fluorescence, overnight; percent of plate control window, DMSO zero. GFP/RFP ratio change, % at 20 µM;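 active = GFP/RFP ratio change of at least 30% with cell ATP level not reduced by more than half and red fluorescence within 50% of control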
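Test system: HT1080 RFP-PRO-GFP cells; Benchmarks: DMSO and RFP-L50D-GFP cell wells; Timing: cells overnight before dosing, compound overnight, 37 °C, 5% CO2; Compound: one 20 µM compound dose with 1% DMSO; Read-out: GFP/RFP fluorescence ratio.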
VLA-4 inh – inhibition in a human VLA-4 binding assay; AID 2557; inhibition, % (about 7 µM as worked out from the volumes in the protocol); 0.2% of 330,000 active; VLA-4 expressing cells, ligand binding flow cytometry; in the data active = inhibition above about 50%
ABCB6 inh MLPCN – inhibitors of human ABC transporter ABCB6; K562-ABCB6 porphyrin accumulation, flow cytometry, 1 h; active compounds read low; fluorescence ratio to DMSO, % at 10 µM; 0.19% of 360,000 active;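 active = fluorescence ratio to DMSO below 75%, the collection mean minus 3 SD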;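 note: signal is porphyrin accumulated inside mitochondria; 100% equals median channel fluorescence of DMSO control wells; lower ratio means ABCB6 inhibition with less porphyrin fluorescence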
FGF22 binding – FGF22 (human) thermal shift binding. recombinant FGF22 thermal shift, SYPRO orange fluorescence; percent of sucrose octasulfate shift, DMSO zero. activity (Tm shift, normalised), % at 9.99 µM. 1.5% of 340,000 active. AID 651658;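 active = mean Tm shift, scaled 0 neutral to 100 positive control, at about 1.3% or above, every replicate too, limit read from the data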
Target sequence (Q9HCT0 whole entry, looked up): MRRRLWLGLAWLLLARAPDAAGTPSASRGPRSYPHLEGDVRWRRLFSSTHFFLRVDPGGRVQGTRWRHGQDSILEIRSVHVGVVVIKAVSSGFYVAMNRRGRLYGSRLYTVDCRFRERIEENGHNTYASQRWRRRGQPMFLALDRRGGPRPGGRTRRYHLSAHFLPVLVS
Numbers without * were called inactive; x = no result given. Compounds with a hit are over-represented: about 2% of the library has one in this group of screens.

SMILES	DAGLB inh	Granule exo inh	MT1-MMP act inh	VLA-4 inh	ABCB6 inh MLPCN	FGF22 binding
CC(C)(C)N1CC(C(=O)Nc2ccc(C(N)=O)cc2)CC1=O (centres undefined)	0.2	0.7	10.3	x	103.0	43.7*
COc1cccc(/C=N/NC(=O)c2cc3cc([N+](=O)[O-])ccc3s2)c1O	4.8	69.4*	0.3	23.4	97.0	0.1
CN1C(C(=O)NCCc2cccs2)CC2Cn3c(nc4cc(Cl)c(Cl)cc43)C21 (centres undefined)	-1.5	17.4	4.0	22.5	98.0	0.2
O=C1OC(c2ccc(O)cc2)(c2ccc(O)cc2)c2ccccc21	-0.2	-1.4	3.1	-0.5	78.0	-0.2
CC(=O)Nc1ccccc1OCC(=O)NCC(F)(F)F	-1.3	-3.1	-1.1	-22.7	95.0	43.9*
COc1ccc(S(=O)(=O)N[C@@H]2CC[C@H](CC(=O)N3CCN(c4ccccc4)CC3)O[C@H]2CO)cc1	x	x	x	x	x	-0.2
CN(C)/C=C/C(=O)c1ccc(Cl)s1	3.5	-1.3	-16.9	6.7	100.0	44.7*
CCc1nccn1CCC(=O)N1CCc2c([nH]c3ccccc23)C1CC(C)C (centres undefined)	-1.0	23.7	-5.9	0.3	97.0	-0.1
Cc1cccc(Cc2c(C)[nH]c(=O)c(C#N)c2C)c1	-3.3	-2.4	-1.4	-3.7	104.0	43.2*
C[C@H]1CN([C@@H](C)CO)C(=O)c2cccc(NS(=O)(=O)c3ccc(F)cc3)c2O[C@@H]1CN(C)C(=O)Nc1ccc(F)cc1	x	x	x	x	x	-0.2
C[C@@H]1CN([C@@H](C)CO)C(=O)c2cccc(NS(=O)(=O)c3ccc(Cl)cc3)c2O[C@@H]1CN(C)C(=O)Nc1ccc(F)cc1	x	x	x	x	x	-0.3
O=C(C1CCCCC1)N1C[C@@H]2[C@H](c3ccccc31)[C@@H](CO)N2CC1CCOCC1	x	x	x	x	x	-0.1
COc1ccccc1-c1cnc2c(c1)C(=O)N([C@H](C)CO)C[C@H](C)[C@@H](CN(C)C(C)=O)O2	x	x	x	x	x	0.0
COc1ccc(N=CC2=C(O)c3ccccc3C2=O)cc1	-3.5	0.5	-0.8	4.4	89.0	x
CCOC(=O)C1Nc2ccccc2C2C(O)C(O)CC12 (centres undefined)	-9.2	3.1	46.3*	-26.0	154.0	-0.3
COc1ccc(C2(O)CN(c3ccc(C)cc3)C3=[N+]2CCCC3)cc1 (centres undefined)	-0.2	0.4	-8.5	2.8	96.0	43.1*
Cc1ccccc1NC(=O)c1ccc(OCC(=O)Nc2ccccc2F)cc1	-0.1	2.0	2.3	1.9	105.0	42.9*
CC1=C(C(=O)OCCOC(C)C)C(c2cc3c(cc2Br)OCO3)C2=C(CCCC2=O)N1 (centres undefined)	-4.2	100.2*	-12.4	10.8	102.0	x
Cc1cccc(NC(=O)CNC(=O)COc2ccc(C(=O)c3ccc(F)cc3)cc2)c1C	-3.2	-0.5	-6.1	21.4	91.0	x
CCOC(=O)N1CCC(NCCNC(=O)c2ccc(Cl)cc2)CC1	0.4	-0.7	-1.5	21.9	101.0	x
Oc1c(Br)cc(Br)cc1C=Nc1cccc2ncccc12	12.8	67.4*	-0.9	-0.1	101.0	0.0
CCN1C(=O)/C(=C2/Sc3ccccc3N2CC)S/C1=N\c1ncn[nH]1	1.2	4.8	-27.4	-11.7	107.0	43.6*
CNC[C@H]1Oc2ccc(NC(=O)CCC(F)(F)F)cc2CC(=O)N([C@@H](C)CO)C[C@@H]1C	x	x	x	x	x	0.2
Cc1sc(NC(=O)CCCC(=O)O)c(C(N)=O)c1-c1ccccc1	0.4	4.1	1.1	4.2	98.0	42.9*
COc1ccc(NC(=O)CSc2ccc(-c3ccccn3)nn2)cc1OC	-0.4	0.5	4.9	4.6	94.0	43.2*
SMILES	DAGLB inh	Granule exo inh	MT1-MMP act inh	VLA-4 inh	ABCB6 inh MLPCN	FGF22 binding
COc1ccc(N2CC(C(=O)N/N=C/c3c[nH]c4ccccc34)CC2=O)cc1 (centres undefined)	1.3	-4.3	10.0	11.9	94.0	43.6*
CS(=O)(=O)c1ccc2nc(NC(=O)c3cc(-c4ccccc4)nn3-c3ccccc3)sc2c1	-2.2	1.1	-3.0	-0.7	89.0	43.3*
Cc1ccccc1NC(=O)/C=C1\SC(=O)NC1=O	1.5	0.4	0.5	16.3	99.0	43.9*
Cc1ccc(S(=O)(=O)Nc2ccc3c(c2)C(=O)N([C@H](C)CO)C[C@H](C)[C@@H](CN(C)C(=O)Nc2c(C)noc2C)OCCCC[C@@H](C)O3)cc1	x	x	x	x	x	-0.2
CC1(c2ccccc2)NC(=O)N(CC(=O)Nc2ccc([N+](=O)[O-])cc2)C1=O (centres undefined)	0.1	13.6	-2.1	12.0	100.0	43.3*
CCCc1nc2sc3c(c2c(=O)[nH]1)CCCC3	-0.2	-4.6	0.2	-13.0	98.0	43.4*
O=C(CCS(=O)(=O)Cc1ccccc1)NCCc1ccccc1	-1.3	0.7	1.3	10.8	98.0	43.4*
CC1(C)CC(=O)C=C(c2ccc(-c3ccc4[nH]ccc4c3)cc2)C1=O	-0.9	69.5*	9.9	x	99.0	0.3
O=C1CCN(CCc2ccccc2)CCN1[C@H](CSc1ccccc1)c1ccccc1	-5.8	9.8	-5.3	15.7	97.0	0.3
CCN1C(=O)[C@@H]2[C@@H]3CN(S(=O)(=O)c4ccc(C)cc4)[C@@H](c4ccccc4)[C@@H]3C(=O)C[C@@H]2C1=O	x	-1.4	3.9	x	100.0	0.2
CO[C@@H]1CN(C)C(=O)c2cc(NS(=O)(=O)CC(F)(F)F)ccc2OC[C@@H](C)N(C(=O)c2ccc3c(c2)OCO3)C[C@H]1C	x	x	x	x	x	-0.3
Cc1ccc(CSc2nnc(-c3ccncc3)o2)c(C)c1	-7.0	-2.5	1.4	2.9	100.0	43.1*
C[C@@H]1CCCCO[C@H](CN(C)C(=O)c2ccccc2)[C@H](C)CN([C@H](C)CO)C(=O)c2cc(NC(=O)c3ccccc3)ccc2O1	x	x	x	x	x	0.0
CCOc1ccccc1NC(=O)NCc1cccnc1	-0.4	-5.9	-2.1	0.5	98.0	42.9*
CS(=O)(=O)Nc1cccc(NC(=O)C2Cc3c(-c4ccco4)ccnc3O2)c1 (centres undefined)	x	10.6	-11.1	x	98.0	-0.2
C[C@H](CO)N1C[C@H](C)[C@H](CN(C)C(=O)Nc2ccc3c(c2)OCO3)Oc2cc(C#Cc3cccnc3)ccc2S1(=O)=O	x	x	x	x	x	0.7
Cc1ccc(SCCC(=O)NCC2CCCO2)cc1 (centres undefined)	-2.0	9.4	-0.4	8.6	93.0	x
O=C(Nc1ccc(S(=O)(=O)N2CCOCC2)cc1)c1ccc(S(=O)(=O)N2CCOCC2)cc1	-0.8	16.9	4.3	12.1	96.0	0.0
CCOc1ccc(OCC(=O)Nc2ccccc2C(F)(F)F)cc1	-20.6	8.1	7.0	-0.6	95.0	x
COC(=O)C1=C(C(=O)OC)[C@@H]2N(Cc3ccccc3)c3ccccc3[C@@]23C[C@@H](C(=O)OC)N(C(=O)c2ccc(Br)cc2)C3=N1	0.9	-4.0	-12.2	-0.1	94.0	x
CC(=O)OC[C@]12CC[C@H]3[C@@](C)(CC[C@H]4C(C)(C)CCC[C@]34C)[C@@H]1CC(C1=CC(=O)OC1O)O2 (some centres undefined)	x	85.6*	-27.3	x	95.0	0.2
COc1ccc(CCNC(=O)COC(=O)/C=C/c2cccs2)cc1	-2.9	-1.4	-3.7	-10.2	98.0	42.9*

Assay outcomes (PubChem)
